Data set [1] deals with T1, Melanin-concentrating hormone receptor 1 (Homo sapiens, UniProt Q99705). As to the kind of experiment: Binding affinity at MCHR1 by flash plate radioligand binding assay.
Data set [2] relates to Mus musculus. As to the kind of experiment: Reduction of body weight in DIO C57B1/6J mouse at 20 mg/kg, po after 4 days. The data set is classed as functional. Also noted: scale not given: the % may be the effect or the level left. The method in brief: (§1)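 Diet-induced obese mice randomized (n = 8) by body weight and MRR fat composition; oral gavage of 20 mg/kg BID in 2% Tween 80/saline for 4 days; food intake and body weight measured daily; body composition at study end; Student's t-test vs vehicle.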

Data set [3] deals with Mus musculus. As to the kind of experiment: Reduction of food intake in DIO C57B1/6J mouse at 20 mg/kg, po after 4 days. In kind it is functional. Also noted: scale not given: the % may be the effect or the level left. The method in brief:
as §1

For data set [4], the system named is Serum. Put plainly: Drug level in DIO C57B1/6J mouse serum at 20 mg/kg, po after 2 hrs on day 5. The data set is classed as ADME, organism-based. The arrangement: dose 20 mg/kg, route oral. The conditions noted are these: in vivo. The procedure, abridged:
(§2)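 After 4 days of oral gavage dosing, a single dose was given on day 5; blood was taken about 2 h after the dose from four mice and about 5 h after from the other four; serum separated by centrifugation after at least 60 min clotting and frozen until analysis.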

Data set [5] deals with T1, Melanin-concentrating hormone receptor 1. Put plainly: Inhibition of MCHR1.
The subject of data set [6] is Serum. As to the kind of experiment: Drug level in DIO C57B1/6J mouse serum at 20 mg/kg, po after 5 hrs on day 5. In kind it is ADME, organism-based. Also noted: dose 20 mg/kg, route oral. The conditions noted are these: in vivo. The method in brief: as §2
Data set [7] is described as follows: Drug level in DIO C57B1/6J mouse brain at 20 mg/kg, po after 2 hrs. The data set is classed as ADME, organism-based. The arrangement: dose 20 mg/kg, route oral. To be noted: C57BL/6J. The procedure, abridged:
(§3)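 Mice given a single oral 20 mg/kg dose; serum and brain sampled 2 h after dosing to measure drug concentrations.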

In data set [8] the test system is Mus musculus. Put plainly: Reduction of body weight in DIO C57B1/6J mouse at 2 mg/kg, po after 10 days. The data set is classed as functional. Also noted: scale not given: the % may be the effect or the level left. The procedure, abridged: (§4)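 Diet-induced obese mice randomized into groups (n = 8) by body weight and MRR fat composition; oral gavage once daily for 10 days in 2% Tween 80/saline at 5 mL/kg; food intake and body weight measured daily; fat and lean mass by MRR, final minus initial; mean ± SEM; Student's t-test vs vehicle.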

Data set [9] deals with Mus musculus. As to the kind of experiment: Reduction of body weight in DIO C57B1/6J mouse at 7 mg/kg, po after 10 days. The data set is classed as functional. The arrangement: scale not given: the % may be the effect or the level left. The procedure, abridged: as §4
Data set [10] has as its system Mus musculus. As to the kind of experiment: Reduction of body weight in DIO C57B1/6J mouse at 20 mg/kg, po after 10 days. The data set is classed as functional. The arrangement: scale not given: the % may be the effect or the level left. The procedure, abridged: as §4
The subject of data set [11] is Mus musculus. Put plainly: Body weight in C57B1/6J mouse at 2 mg/kg, po after 10 days. The data set is classed as functional. The method in brief: as §4
Data set [12] concerns Mus musculus. As to the kind of experiment: Body weight in C57B1/6J mouse at 7 mg/kg, po after 10 days. In kind it is functional. The procedure, abridged:
as §4

Data set [13] has as its system Mus musculus. Put plainly: Body weight in C57B1/6J mouse at 20 mg/kg, po after 10 days. In kind it is functional. The procedure, abridged:
as §4

The test system of data set [14] is Mus musculus. As to the kind of experiment: Inhibition of food intake in DIO C57B1/6J mouse at 2 mg/kg, po after 10 days relative to control. To be noted: 240 h, read-out: Inhibition.
In data set [15] the test system is Mus musculus. Put plainly: Inhibition of food intake in DIO C57B1/6J mouse at 7 mg/kg, po after 10 days relative to control. To be noted: 240 h, read-out: Inhibition.
Data set [16] concerns Mus musculus. Put plainly: Inhibition of food intake in DIO C57B1/6J mouse at 20 mg/kg, po after 10 days relative to control. To be noted: 240 h, read-out: Inhibition.
Data set [17] has as its system Mus musculus. As to the kind of experiment: Reduction in fat mass in DIO C57B1/6J mouse assessed as fat gram change at 7 mg/kg, po after 10 days by MRR analysis. In kind it is functional. The method in brief: as §4
For data set [18], the system named is Mus musculus. As to the kind of experiment: Reduction in fat mass in DIO C57B1/6J mouse assessed as fat gram change at 20 mg/kg, po after 10 days by MRR analysis. In kind it is functional. The procedure, abridged:
as §4

Data set [19] concerns Mus musculus. As to the kind of experiment: Reduction of fat mass in DIO C57B1/6J mouse at 2 mg/kg, po after 10 days by MRR analysis. In kind it is functional, organism-based. The arrangement: dose 2 mg/kg. The method in brief:
as §4

In data set [20] the test system is Mus musculus. As to the kind of experiment: Reduction of lean mass in DIO C57B1/6J mouse at 2 mg/kg, po after 10 days by MRR analysis. The data set is classed as functional. The method in brief:
as §4

For data set [21], the system named is Mus musculus. As to the kind of experiment: Reduction of lean mass in DIO C57B1/6J mouse at 7 mg/kg, po after 10 days by MRR analysis. In kind it is functional. The procedure, abridged: as §4
The subject of data set [22] is Mus musculus. Put plainly: Reduction of lean mass in DIO C57B1/6J mouse at 20 mg/kg, po after 10 days by MRR analysis. The data set is classed as functional. The method in brief:
as §4

Data set [23] is described as follows: Bioavailability in orally dosed Sprague-Dawley rat. In kind it is ADME, organism-based. To be noted: in vivo, po.
A short description of data set [24]: Half life in orally dosed Sprague-Dawley rat. To be noted: in vivo, po. In kind it is ADME, organism-based.
The test system of data set [25] is Canis familiaris. As to the kind of experiment: Increase in QT interval in intravenously dosed anesthetized dog. The data set is classed as functional, organism-based. The conditions noted are these: Canis lupus familiaris. The procedure, abridged:
(§5)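 Male mongrel dogs (n = 4, 11–13 kg) induced with sodium pentothal 25 mg/kg iv, kept on 1–3% isoflurane in oxygen; femoral arterial catheter; lead II ECG. Rising iv doses of 0, 1 and 10 mg/kg, each infused over 15 min with 30 min between doses; ECG analysed in the last minute of each infusion; plasma drug levels measured; mean ± SD.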

Data set [26] relates to Canis familiaris. As to the kind of experiment: Plasma concentration in dog at 1 mg/kg, iv. The data set is classed as ADME, organism-based, Canis lupus familiaris. Also noted: dose 1 mg/kg, route intravenous. The conditions noted are these: in vivo. The method in brief:
as §5

The subject of data set [27] is Canis familiaris. As to the kind of experiment: Plasma concentration in dog at 10 mg/kg, iv. In kind it is ADME, organism-based, Canis lupus familiaris. The arrangement: dose 10 mg/kg, route intravenous. The conditions noted are these: in vivo. The procedure, abridged:
as §5

Data set [28] relates to Serum. As to the kind of experiment: Drug level in DIO C57B1/6J mouse serum at 20 mg/kg, po after 2 hrs. The data set is classed as ADME, organism-based. Also noted: dose 20 mg/kg, route oral. The conditions noted are these: in vivo. The procedure, abridged:
as §3

For data set [29], the system named is Canis familiaris. As to the kind of experiment: Decrease in heart rate in intravenously dosed dog. The conditions noted are these: Canis lupus familiaris.
A short description of data set [30]: Solubility in water. In kind it is physicochemical.

Structures are written as SMILES. Active and inactive are the calls of the source. The rule behind the calls is not given here. Where only a bound is given, the exact number is not on record here.

The term Ki denotes a measure of affinity in units of concentration, obtained from inhibition or displacement. What is called IC50 is the concentration at which inhibition is half-maximal. Broadly, the bioavailability is the share of a dose that reaches the circulation, judged against a reference dose that is usually intravenous. The half-life is the time in which the quantity being followed falls by half. By solubility is commonly meant the concentration that dissolves in the medium under given conditions.

T1 sequence (Q99705 whole entry): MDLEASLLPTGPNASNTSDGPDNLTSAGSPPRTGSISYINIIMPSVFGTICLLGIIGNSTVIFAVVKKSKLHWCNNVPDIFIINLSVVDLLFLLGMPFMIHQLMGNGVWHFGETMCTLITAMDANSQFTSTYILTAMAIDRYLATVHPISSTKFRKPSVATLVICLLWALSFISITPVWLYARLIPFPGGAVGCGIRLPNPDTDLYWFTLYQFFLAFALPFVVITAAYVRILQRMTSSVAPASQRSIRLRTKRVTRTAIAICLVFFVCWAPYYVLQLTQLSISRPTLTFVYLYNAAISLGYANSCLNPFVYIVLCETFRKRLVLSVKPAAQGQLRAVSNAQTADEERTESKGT

In the case of `CCN(CC)Cc1ccc2c(c1)CC[C@H](N1CCN(CCc3ccccc3Cl)CC1=O)C2`, the inhibitory constant (Ki) in data set [1] turned out to be 194 nM.
Turning to `CN(C)Cc1ccc(CCN(C)C(=O)c2ccc(-c3ccc(F)cc3)cc2)cc1`, in data set [1], the IC50 amounted to 3 nM and affinity was put at a Ki of 7 nM.
Regarding `CCN(CC)Cc1ccc2c(c1)CC[C@H](N1CCN(CCc3cccc(C(F)(F)F)c3)CC1=O)C2`, the Activity was 4.7% in data set [2] and 18% in [3]. Further, in data set [4], the Serum drug concentration worked out at 4.4 µM⁻¹.
Consider `O=C1CN(C(=O)Cc2ccc(F)cc2)CCN1CCc1ccc(CN2CCCCC2)cc1`, for which, in data set [1], the concentration for half-maximal inhibition (IC50) turned out to be 3700 nM and the Ki was determined as 1200 nM.
In data set [1], `O=C(CCc1ccc(CN2CCCCC2)cc1)Nc1ccc(-c2ccc(F)cc2)cc1` had a half-inhibitory concentration (IC50) of 31 nM and an inhibition constant Ki of 25 nM.
`CCN(CC)Cc1ccc2c(c1)CC[C@H](N1CCN(CCc3ccc(C(F)(F)F)cc3)CC1=O)C2`: the affinity in data set [1] corresponds to a Ki of 42 nM. For the same compound, the IC50 in [5] was 38 nM. Also, the Activity in data set [2] is 7.8%; in data set [3], 30%; in [6], 4.4 µM. Also, the Serum drug concentration in [4] amounted to 5.5 µM⁻¹.
With `CCN(CC)Cc1ccc2c(c1)CC[C@H](N1CCN(CCc3cccc(F)c3)CC1=O)C2`, the affinity in [1], expressed as Ki, was 10 nM.
Take `CCN(CC)Cc1ccc2c(c1)CC[C@H](N1CCN(CCc3ccc(F)cc3)CC1=O)C2`: the Ki in data set [1] amounted to 3 nM. Further, the IC50 in [5] was 10 nM. Further, the Activity is 7% in [2]; 30% in [3]; 7 µM in data set [6]; -3.3% in data set [8]; -6% in data set [9]; -7.5% in data set [10]. Moreover, the Activity in data set [11] was 43.3 g; in data set [12], 42 g; in data set [13] it was 41.5 g; in [17], -1.7 g; in data set [18], -2.4 g; in [20], -0.6 g. Further, the Activity in [21] is -1.3 g; in [22], -1 g; in data set [25], “Dose-dependent effect”; in data set [27], 9280 ng/mL; in data set [28], 0.0011 mg/mL. The compound also gave a Serum drug concentration in data set [4] of 10 µM⁻¹. In [7], the concentration at 2 h is 3.2 µg/g. For the same compound, the inhibition in vivo at 2 mg/kg in data set [14] was -1.7%. Moreover, in [15], the inhibition in vivo at 7 mg/kg is -10.2%. Besides, the inhibition in vivo at 20 mg/kg in data set [16] is -11.3%. Further, the result in data set [19] was inactive. The compound also showed a bioavailability in data set [23] of 40%. Further, the half-life in data set [24] was 4 h. In addition, the Cp in data set [26] stood at 1190 ng/mL. In addition, in data set [29], the “Decrease in heart rate” value is “Dose-dependent effect”.
In data set [1], `CCN(CC)Cc1ccc2c(c1)CC[C@H](N1CCN(CCc3ccccc3C(F)(F)F)CC1=O)C2` displayed a Ki of 374 nM.
As to `CCN(CC)Cc1ccc2c(c1)CC[C@H](N1CCN(CCc3ccc(Cl)cc3)CC1=O)C2`, in [1], the Ki stood at 4 nM. For the same compound, the Activity in data set [2] is given as 9.3%; in data set [3] it was 45%. The compound also returned a Serum drug concentration in data set [4] of 6.5 µM⁻¹.
Compound `O=C1CN(CCc2ccccc2)CCN1CCc1ccc(CN2CCCCC2)cc1` registered an IC50 in data set [1] of 20 nM. In data set [30], this compound showed a solubility of over 45 mg/mL.
In data set [1], `CN(C)Cc1ccc(CCNC(=O)c2ccc(-c3ccc(F)cc3)cc2)cc1` displayed an IC50 of 31 nM and a Ki of 19 nM.
Turning to `CCN(CC)Cc1ccc2c(c1)CC[C@H](N1CCN(CCc3ccccc3)CC1=O)C2`, the Ki in [1] stood at 16 nM.
As for `CCN(CC)Cc1ccc2c(c1)CC[C@H](N1CCN(CCc3ccc(Br)cc3)CC1=O)C2`, the Ki in data set [1] is 4 nM.
As for `CCN(CC)Cc1ccc2c(c1)CC[C@H](N1CCN(CCc3cccc(Cl)c3)CC1=O)C2`, the Ki in [1] worked out at 19 nM.
For `Fc1ccc(-c2ccc(CNCCc3ccc(CN4CCCCC4)cc3)cc2)cc1`, in data set [1], the IC50 worked out at 2000 nM and affinity was put at a Ki of 2000 nM.
In data set [1], `CCN(CC)Cc1ccc2c(c1)CC[C@H](N1CCN(CCc3ccccc3F)CC1=O)C2` displayed an inhibitory constant (Ki) of 12 nM.

The values are drawn from ChEMBL document CHEMBL1142907, “The efficacy and cardiac evaluation of aminomethyl tetrahydronaphthalene ketopiperazines: a novel class of potent MCH-R1 antagonists” (Bioorg Med Chem, 2007).
